{"data": "Results pooled from the literature", "read-out": "cell growth or viability", "note": "Compare with care: the assays were run in different laboratories."}
{"Compound": "C#CCSc1nc(Sc2nnnn2-c2ccccc2)c2nnn(Cc3ccc(OC)cc3)c2n1", "cell line": "Raji", "test": "MTS", "conditions": "6 days", "IC50": "3320 nM"}
{"Compound": "Cn1nnc2c(C(=O)N3CCCC3)ncn2c1=O", "cell line": "U-87 MG", "test": "resazurin", "conditions": "7 days", "IC50": "17000 nM"}
{"Compound": "COc1cccc2c1C(=O)c1c(O)c3c(c(O)c1C2=O)C[C@@](O)(C(=O)CO)C[C@@H]3O[C@H]1C[C@H](N)[C@H](O)[C@H](C)O1", "cell line": "ChaGo-K-1", "test": "MTT", "conditions": "48 h", "IC50": "0.65 µg/mL"}
{"Compound": "C=CC(=O)Nc1cc(Nc2nccc(-c3cn(C)c4ccccc34)n2)c(OC)cc1N(C)CCN(C)C", "cell line": "PC-9", "test": "ATP luminescence", "conditions": "72 h", "IC50": "4.3 nM"}
{"Compound": "COc1c(C)c(OS(=O)(=O)c2ccc3ccccc3c2)c(C)c(OS(=O)(=O)c2ccc3ccccc3c2)c1C(=O)/C=C/c1ccccc1", "cell line": "KKU-M213", "test": "SRB", "conditions": "72 h", "IC50": "> 50000 nM"}
{"Compound": "CC1=C(O)C(=O)C=C2C1=CC=C1[C@@]2(C)CC[C@@]2(C)[C@@H]3C[C@](C)(C(=O)OCCCCCCCCO)CC[C@]3(C)CC[C@]12C", "cell line": "AGS", "test": "MTT", "conditions": "48 h", "IC50": "420 nM"}
{"Compound": "COc1cc(/C=C2\\SC(=O)NC2=O)ccc1OCc1ccc(Cl)cc1Cl", "cell line": "MEF", "test": "MTT", "conditions": "72 h", "IC50": "8600 nM"}
{"Compound": "CC1=C(O)C(=O)C=C2C1=CC=C1[C@@]2(C)CC[C@@]2(C)[C@@H]3C[C@](C)(C(=O)OCCCCCCCO)CC[C@]3(C)CC[C@]12C", "cell line": "AGS", "test": "MTT", "conditions": "48 h", "IC50": "410 nM"}
{"Compound": "CCc1ccc(N2NC(=O)/C(=C/c3ccc(-c4ccc(S(=O)(=O)Nc5nccs5)cc4)o3)C2=O)cc1", "cell line": "MEF", "test": "MTT", "conditions": "72 h", "IC50": "50000 nM"}
{"Compound": "Cc1ncn2c(=O)n(C)nnc12", "cell line": "U-87 MG", "test": "resazurin", "conditions": "7 days", "IC50": "3000 nM"}
{"Compound": "Cc1cccc(-n2ncc(Br)c(Br)c2=O)c1", "cell line": "PC-9", "test": "resazurin", "conditions": "96 h", "IC50": "860 nM"}
{"Compound": "CCN1C(=O)N(c2c(F)c(OC)cc(OC)c2F)Cc2cnc3[nH]c(CN4CCOCC4)cc3c21", "cell line": "JMSU-1", "test": "ATP luminescence", "conditions": "96 h", "IC50": "8.79 nM"}
{"Compound": "CC1=C(O)C(=O)C=C2C1=CC=C1[C@@]2(C)CC[C@@]2(C)[C@@H]3C[C@](C)(C(=O)OCCCCO)CC[C@]3(C)CC[C@]12C", "cell line": "AGS", "test": "MTT", "conditions": "48 h", "IC50": "350 nM"}
{"Compound": "O=C1NCCc2[nH]c(-c3ccncc3)cc21", "cell line": "EKVX", "IC50": "> 10000 nM"}
{"Compound": "COCCCOC(=O)[C@]1(C)CC[C@]2(C)CC[C@]3(C)C4=CC=C5C(=CC(=O)C(O)=C5C)[C@]4(C)CC[C@@]3(C)[C@@H]2C1", "cell line": "AGS", "test": "MTT", "conditions": "48 h", "IC50": "390 nM"}
{"Compound": "O=c1[nH]cc(S(=O)(=O)Nc2cccc(-c3nnc(-c4cccc(Cl)c4)o3)c2)c(=O)[nH]1", "cell line": "PC-9", "test": "MTT", "conditions": "24 h", "IC50": "1100 nM"}
{"Compound": "CC1=C(O)C(=O)C=C2C1=CC=C1[C@@]2(C)CC[C@@]2(C)[C@@H]3C[C@](C)(C(=O)OCCCOc4ccccc4)CC[C@]3(C)CC[C@]12C", "cell line": "AGS", "test": "MTT", "conditions": "48 h", "IC50": "1360 nM"}
{"Compound": "Cn1nnc2c(C(N)=O)ncn2c1=O", "cell line": "IMR-32", "IC50": "81600 nM"}
{"Compound": "COc1ccc(/C=C/C(=O)c2cc(Br)ccc(=O)c2O)cc1", "cell line": "MEF", "test": "MTT", "conditions": "72 h", "IC50": "6000 nM"}
{"Compound": "CC(=O)OCCOC(=O)[C@]1(C)CC[C@]2(C)CC[C@]3(C)C4=CC=C5C(=CC(=O)C(O)=C5C)[C@]4(C)CC[C@@]3(C)[C@@H]2C1", "cell line": "AGS", "test": "MTT", "conditions": "48 h", "IC50": "430 nM"}
